Rows were chosen to be rich in hits. Some 4.1% of all compounds tested hit in one or more screens of this group.
KCNK3 block – human KCNK3 channel inhibitors, primary screen, CHO cells, FluxOR thallium flux, B-score. Potassium channel subfamily K member 3 (Homo sapiens), O14649. FluxOR fluorescence; hits give low values. B-score at 10 µM. 0.84% of 340,000 active;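 active means B-score under library mean minus 4 SD, starting fluorescence ratio at most library mean plus 5 SD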;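 further: more negative B-score means stronger inhibition of thallium flux through KCNK3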
KCNK9 block – KCNK9 potassium channel inhibitors, primary screen, HEK293 cells, thallium flux; Potassium channel subfamily K member 9 (Homo sapiens), Q9NPC2; FluxOR thallium flux fluorescence; hits give low values; B-score at 10 µM; 1.2% of 310,000 active; AID 488922, 2010;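 active means ratio B-score over 3 SD below the library mean, with starting fluorescence within 5 SD of its mean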;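 further: negative B-score means less thallium flux so channel inhibition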
KCNQ1 act – potentiators or activators of KCNQ1 channel, primary screen, cell-based, thallium flux, high-throughput; Potassium voltage-gated channel subfamily KQT member 1 (Homo sapiens), P51787; CHO-K1 KCNQ1, thallium flux FluxOR fluorescence; hits give high values; B-score at 10 µM; 0.35% of 310,000 active; AID 2648, 2010;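 active means fluorescence ratio B-score, a plate-corrected score, at least three library SD, with initial intensity B-score within 5 SD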
Target sequence (P51787 whole entry, looked up): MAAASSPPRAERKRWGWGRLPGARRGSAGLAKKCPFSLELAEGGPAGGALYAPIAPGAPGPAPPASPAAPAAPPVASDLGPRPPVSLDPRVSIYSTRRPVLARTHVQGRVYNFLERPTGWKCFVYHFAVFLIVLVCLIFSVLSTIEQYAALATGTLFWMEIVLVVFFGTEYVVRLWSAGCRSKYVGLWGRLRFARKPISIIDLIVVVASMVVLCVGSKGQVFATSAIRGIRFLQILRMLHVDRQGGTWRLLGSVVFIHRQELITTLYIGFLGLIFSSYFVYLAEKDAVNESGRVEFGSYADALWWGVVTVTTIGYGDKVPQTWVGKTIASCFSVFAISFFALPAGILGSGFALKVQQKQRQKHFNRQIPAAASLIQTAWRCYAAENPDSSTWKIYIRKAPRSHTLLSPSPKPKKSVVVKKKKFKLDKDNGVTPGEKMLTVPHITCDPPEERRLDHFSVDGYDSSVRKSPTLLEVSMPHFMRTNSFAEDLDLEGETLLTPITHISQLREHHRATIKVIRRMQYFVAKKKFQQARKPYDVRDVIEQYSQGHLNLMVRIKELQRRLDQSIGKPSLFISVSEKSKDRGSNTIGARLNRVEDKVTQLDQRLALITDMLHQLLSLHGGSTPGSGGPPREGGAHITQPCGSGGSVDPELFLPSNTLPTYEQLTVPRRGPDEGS
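Doses: Single concentration per compound, DMSO matched to controls | Test system: KCNQ1-transfected CHO-K1 cells | Timing: 90 min dye loading and 20 min compound exposure, both at room temperature | Measured by: Kinetic FluxOR thallium fluorescence, 10-s 1-Hz baseline, 110-s post-stimulus read | Medium: Assay buffer with matched DMSO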
KCNQ1 block – inhibitors of human KCNQ1 channel, primary screen, cell-based, thallium flux, high-throughput. Potassium voltage-gated channel subfamily KQT member 1 (Homo sapiens), P51787. CHO-K1 KCNQ1, FluxOR thallium flux fluorescence; hits give high values. B-score at 10 µM. 1.3% of 310,000 active;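 active means compounds whose thallium flux B-score, printed positive for inhibition, exceeds three library SD while starting fluorescence stays within three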;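 further: channel opened by potassium depolarization with thallium stimulus after 20 min compound exposure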
hERG protect – hERG rescue from dofetilide block, primary screen, cell-based, CHO-hERG, FluxOR thallium flux, dofetilide IC70 | Voltage-gated inwardly rectifying potassium channel KCNH2 (Homo sapiens), Q12809 | dofetilide IC70 present | activation (rescue from dofetilide block), less the hit threshold, % at 10 µM | 0.51% of 310,000 active | AID 1511, 2009;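 active means activation above the mean of controls blocked by dofetilide plus 5 SD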;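 further: thallium influx through hERG after potassium depolarization seen as dye fluorescence rise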
Cl transport mod – KCC2 cotransporter modulators, thallium flux, primary screen, cell-based, HEK293 KCC2, FluoZin-2 fluorescence, MLSMR; 2.2% of 190,000 active; Solute carrier family 12 member 5 (Homo sapiens), Q9H2X9; KCC2 cells, thallium flux FluoZin-2 fluorescence; B-score of Tl+ flux slope (higher = more flux/activation; lower = inhibition) at 10 µM;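 active means thallium flux slope and its plate-corrected score both differing from the plate sample mean at a set confidence after two filtering rounds, in either direction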;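 further: slope of fluorescence scaled to starting intensity during 10 to 20 s after thallium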
KCNK3 inh conf – retest of human KCNK3 channel inhibitors, confirmation, CHO cells, FluxOR thallium flux, triplicate | shares compounds with KCNK3 block | FluxOR fluorescence; 0% buffer, 100% carvedilol maximal block | ratio percent of control, % at 10 µM | 99% of 2,400 active;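 active means ratio percent of control, averaged over triplicates, above buffer control mean plus 5 SD, cut at about 64% in these data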;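 further: ratio is the fluorescence rise from min to max over baseline after thallium stimulus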
KCNK3 noninduced – thallium flux inhibition in non-induced cells, primary screen, counter-screen for KCNK3 inhibitor project, cell-based, non-induced KCNK3 line, FluxOR thallium, triplicate; non-induced KCNK3 parental cells; hits give low values; AID 651747, 2012; 40% of 2,400 active; shares compounds with KCNK3 block; thallium flux ratio (lower = more inhibition) at 10 µM;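 active means thallium flux ratio, averaged over three wells, more than 5 SD below the buffer control mean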;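 further: host cells are CHO cells without KCNK3 induction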
Each line names hits and unclear results; the compound was inactive in the other large screens (follow-up assays come after a bar, where shown).

COc1cccc(/C=C(\CC(=O)O)c2nc3ccccc3s2)c1	none
CCN(CC)C(=O)OCCc1cc2ccccc2c(=O)o1	none (no result: KCNK9 block, KCNQ1 act, KCNQ1 block, hERG protect, Cl transport mod)
CC12CCC(=O)C=C1CCC1C2C(O)CC2(C)C(c3csc(N)n3)CCC12 (centres undefined)	none (no result: KCNK9 block, KCNQ1 act, KCNQ1 block, hERG protect, Cl transport mod)
C=CCSc1nc(C)c(CC(=O)OCCCC)c(=O)[nH]1	none
Cc1nn(C(C)(C)C)c(OC(=O)C2CCCC2)c1S(=O)(=O)c1ccccc1	KCNK3 block -9.9 (no result: Cl transport mod) | KCNK3 inh conf 90 | KCNK3 noninduced inactive
CCOc1ccc(NS(=O)(=O)c2ccc(C(=O)NCC(c3ccc(OC)cc3)N3CCCC3)cc2)cc1 (centres undefined)	none (no result: Cl transport mod)
CCOC(=O)CN1C(=O)/C(=C/c2c(F)cccc2Cl)Oc2ccccc21	KCNK3 block -8.8, KCNK9 block -7.8, KCNQ1 block 6 (no result: Cl transport mod) | KCNK3 inh conf 123 | KCNK3 noninduced inactive
Cc1ccc(C(=O)NCC(c2ccc(F)cc2)N2CCOCC2)cc1S(=O)(=O)N1CCOCC1 (centres undefined)	none (no result: KCNK9 block, KCNQ1 act, KCNQ1 block, hERG protect, Cl transport mod)
O=C(Nc1ccc2oc(Cc3ccc(Cl)cc3)nc2c1)c1cccnc1	none
OC(c1ccccc1)C(NCCNCc1ccccc1)c1ccccc1 (centres undefined)	none (no result: KCNK9 block, KCNQ1 act, KCNQ1 block, hERG protect, Cl transport mod)
Oc1cccc(-c2nc3ccc4ccccc4c3c3c2CCC3)c1	KCNK3 block -19 | KCNK3 inh conf 111 | KCNK3 noninduced 0.15
COc1ccccc1C(=O)Nc1ccccc1N1CCCCC1	none (no result: Cl transport mod)
CCc1ccc(/C(C)=N/NC(=O)c2ccccn2)cc1	none
Cc1noc(C)c1COC(=O)C1CCN(S(=O)(=O)c2c(Cl)cccc2Cl)CC1	KCNK3 block -8.98 (no result: Cl transport mod) | KCNK3 inh conf 114.0 | KCNK3 noninduced inactive
Cc1nn(-c2ccccc2)c(C)c1/C=N/NC(=O)c1cc(-c2ccc(Cl)s2)[nH]n1	KCNK3 block -11.5 (no result: Cl transport mod) | KCNK3 inh conf 131.0 | KCNK3 noninduced inactive
CN(Cc1nc2ccccc2c(=O)[nH]1)C(=O)c1cc(-c2ccc(Br)cc2)nc2ccccc12	none (no result: KCNK9 block, KCNQ1 act, KCNQ1 block, hERG protect, Cl transport mod)
CCOc1ccccc1NC(=O)C(NCCc1ccc(OC)cc1)c1ccccc1 (centres undefined)	KCNK3 block -10.1, KCNQ1 block 6 (no result: Cl transport mod) | KCNK3 inh conf 132.0 | KCNK3 noninduced 0.129
CCOc1ccc(C(=O)OCCN(CC)CC)cc1	none
CC(C)C1Oc2ccccc2N(CC(=O)NC2CCCCC2)C1=O (centres undefined)	none (no result: Cl transport mod)
CN(Cc1ccno1)Cc1cn(C)nc1-c1ccc(Oc2ccccc2)cc1	KCNK3 block -10 (no result: Cl transport mod) | KCNK3 inh conf 91 | KCNK3 noninduced inactive
Cc1cnccc1CN(C)Cc1cn(C)nc1-c1ccc(Oc2ccccc2)cc1	KCNK3 block -10 | KCNK3 inh conf 118 | KCNK3 noninduced 0.15
Cc1nc(SCc2nc3ccc(C(F)(F)F)cc3[nH]2)c2oc3ccccc3c2n1	none (no result: KCNK9 block, KCNQ1 act, KCNQ1 block, hERG protect, Cl transport mod)
CSCCC(NC(=O)COc1ccccc1)C(=O)NCC1COc2ccccc2O1 (centres undefined)	none (no result: Cl transport mod)
CCCCN1CC(=O)N2[C@@H]3c4cc(OC)ccc4OC[C@@H]3[C@H](C(=O)OCC)[C@]2(C)C1=O	none (no result: KCNK9 block, KCNQ1 act, KCNQ1 block, hERG protect, Cl transport mod)
Cc1ccccc1OCCCn1c(=O)sc2ccccc21	KCNK3 block -9.6 | KCNK3 inh conf 94 | KCNK3 noninduced inactive
O=C(CSc1ncnc2sccc12)NCc1ccc2c(c1)OCO2	none (no result: KCNK9 block, KCNQ1 act, KCNQ1 block, hERG protect, Cl transport mod)
O=C(CCSc1nc(-c2ccco2)cc(C(F)(F)F)n1)N1CCCc2ccccc21	KCNK3 block -9.9 | KCNK3 inh conf 100 | KCNK3 noninduced inactive
c1ccc(C2=NNC(c3ccccn3)=NN2)nc1	none (no result: Cl transport mod)
O=C(Nc1ccccc1Cl)N1CCCN(c2nc(-c3ccccc3)ns2)CC1	KCNK3 block -12, KCNK9 block -7 (no result: Cl transport mod) | KCNK3 inh conf 112 | KCNK3 noninduced inactive
COCCNC(=S)N/N=C/c1c2ccccc2cc2ccccc12	KCNK3 block -14 (no result: Cl transport mod) | KCNK3 inh conf 110 | KCNK3 noninduced inactive
CCn1c2ccccc2c2cc(NC(=O)COC(=O)c3ccc(NC(=O)CC#N)cc3)ccc21	none (no result: Cl transport mod)
O=C(Cn1cc(COc2ccc(Br)cc2[N+](=O)[O-])nn1)c1ccc(O)cc1	none (no result: KCNK9 block, KCNQ1 act, KCNQ1 block, hERG protect, Cl transport mod)
Cc1ccccc1Nc1nc(N)nc(-c2oc3ccccc3c2C)n1	KCNK3 block -10, KCNK9 block -14 | KCNK3 inh conf 117 | KCNK3 noninduced 0.16
CC/C(=C\c1oc2cc3ccccc3cc2[n+]1CC)Nc1ccccc1	KCNK3 block -10, KCNQ1 block 9 (no result: Cl transport mod) | KCNK3 inh conf 127 | KCNK3 noninduced 0.14
COc1ccc(CNc2oc(Cc3cccc4ccccc34)nc2C#N)cc1	KCNK3 block -14, Cl transport mod -5.2 | KCNK3 inh conf 91 | KCNK3 noninduced 0.15
O=C(Nc1ccccc1)Nc1sccc1-c1nc2ccccc2s1	none
Cc1cc(C)cc(C(=O)Nc2cccc(NC(=O)c3ccco3)c2)c1	KCNK3 block -11, KCNK9 block -8 (no result: Cl transport mod) | KCNK3 inh conf 101 | KCNK3 noninduced inactive
Cc1sc2ncnc(N3CCN(S(=O)(=O)c4ccc(F)cc4)CC3)c2c1C	KCNK3 block -11 (no result: Cl transport mod) | KCNK3 inh conf 124 | KCNK3 noninduced 0.16
O=c1sc2ccccc2n1COc1ccc(Cl)cc1	KCNK3 block -9.1 (no result: Cl transport mod) | KCNK3 inh conf 124 | KCNK3 noninduced 0.15
CC(C)(C)NC(=O)c1ccc(Sc2ccccc2)c([N+](=O)[O-])c1	KCNK3 block -9.03 (no result: Cl transport mod) | KCNK3 inh conf 119.0 | KCNK3 noninduced inactive
CCOc1ccccc1NC(=O)c1cccc(NC(=O)C(C)C)c1	none
CN(C)CCCn1c2c(c(SCC(=O)Nc3cccc4ccccc34)nc1=O)CCCC2	none (no result: Cl transport mod)
O=C(NCCc1ccccc1)c1ccc(NC(=O)C2CCCC2)cc1	none (no result: KCNK9 block, KCNQ1 act, KCNQ1 block, hERG protect, Cl transport mod)
